ChEMBL document CHEMBL4138281, “Anti-Staphylococcal Calopins from Fruiting Bodies of Caloboletus radicans” (2018)
In brackets after ≈: the same amount, converted by molar mass. Activity calls are given as the source filed them. The calls are words filed in the database; no cut-off is given here.

Assays:
[1] = system: Staphylococcus aureus; assay: Antimicrobial activity against […] Staphylococcus aureus ATCC 25923 after 18 hrs by MTT based broth dilution assay; format: functional; conditions: ATCC 25923, 18 h
Summary of the method: (§1)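 Strains grown 24 h at 37 °C on nutrient agar. Inoculum of 5 × 10^5 CFU set in 0.9% saline against a 0.5 McFarland standard. Compounds serially diluted 0.5–256 μg/mL in Mueller–Hinton broth, inoculated and incubated 18 h at 37 °C; DMSO control; norfloxacin positive control. MTT (5 mg/mL methanolic) added for 20 min; MIC is the lowest concentration with no growth (no yellow-to-blue change); at least three independent determinations.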

[2] = system: Staphylococcus aureus; assay: Antimicrobial activity against tetracycline/methicillin-resistant Staphylococcus aureus XU212 after 18 hrs by MTT based broth dilution assay; format: functional; conditions: XU212, 18 h; summary of the method: as §1
[3] = system: Staphylococcus aureus; assay: Antimicrobial activity against methicillin-resistant Staphylococcus aureus EMRSA-15 after 18 hrs by MTT based broth dilution assay; format: functional; conditions: EMRSA-15, 18 h; summary of the method: as §1
[4] = system: Enterococcus faecalis; assay: Antimicrobial activity against Enterococcus faecalis FF11 at 40 ug/disk after 2 days by disc diffusion method; format: functional, organism-based
Summary of the method: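 Bacterial suspension (1 × 10^5 CFU/mL) spread on Mueller–Hinton agar. Paper disks (8 mm) carried 40 μL of a 1000 μg/mL acetone solution, dried, and were placed on the plate. Incubated 2 days at 37 °C; halo diameter measured; mean ± standard error of three replications; azithromycin positive control.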

[5] = system: Colletotrichum gloeosporioides; assay: Antimicrobial activity against Colletotrichum gloeosporioides at 40 ug/disk after 5 days by disc diffusion method; format: functional, organism-based
Summary of the method: (§2)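 Fungi pre-grown on 10% V8 agar at 25 °C in the dark. A 4 mm mycelial agar block was centred on a 9 cm PDA plate. Paper disks (8 mm) carried 40 μL of a 1000 μg/mL acetone stock, dried, and were set 4 mm from the block. Plates incubated 5 days at 25 °C in the dark; inhibition zone measured in mm; triplicate.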

[6] = system: PC-3; assay: Cytotoxicity against human PC3 cells at 100 uM after 72 hrs by SRB assay; format: functional, cell-based
Summary of the method: (§3)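 SRB assay. Cells kept in DMEM with 10% FBS and 1% penicillin–streptomycin at 37 °C, 5% CO2. Seeded at 5 × 10^4 cells/mL, adapted overnight, then exposed to compounds for 72 h. Cells fixed with 10% TCA (30 min, 4 °C), stained with SRB for 30 min, washed with 1% acetic acid, OD read at 540 nm. Paclitaxel positive control; 0.05% DMSO negative control; triplicate.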

[7] = system: HepG2; assay: Cytotoxicity against human HepG2 cells at 100 uM after 72 hrs by SRB assay; format: functional, cell-based; summary of the method: as §3
[8] = system: Staphylococcus aureus; assay: Antimicrobial activity against […] Staphylococcus aureus SA1199B after 18 hrs by MTT based broth dilution assay; format: functional; summary of the method: as §1
[9] = system: Pyricularia oryzae; assay: Antimicrobial activity against Magnaporthe oryzae Triticum pathotype at 40 ug/disk after 5 days by disc diffusion method; format: functional, organism-based; summary of the method: as §2
[10] = system: Enterococcus faecalis; assay: Antimicrobial activity against Enterococcus faecalis F1B1 assessed as zone of inhibition at 40 ug/disk after 2 days by disc diffusion method; format: functional; conditions: F1B1, 48 h, read-out: DIZ
Summary of the method: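 Disk diffusion on Mueller-Hinton agar spread with bacterial suspension (1 × 10^5 CFU/mL). 40 μL of a 1000 μg/mL acetone solution loaded on an 8 mm paper disk and dried before placement. Incubated 2 days at 37 °C, then diameter of the bacteria-free halo measured. Mean ± standard error of three replicates; azithromycin positive control.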

Structure (SMILES): CC(=O)O[C@@H]1[C@@H](O)C(C)=CC[C@]12[C@H]1[C@H](C)COC(=O)[C@H]1O[C@@]2(C)O
- MIC [1]: 16 µg/mL (≈ 47 µM)
- MIC [2]: 32 µg/mL (≈ 94 µM)
- MIC [3]: 32 µg/mL (≈ 94 µM)
- Activity [4]: inactive
- Activity [5]: inactive
- Activity [6]: inactive
- Activity [7]: inactive
- MIC [8]: 16 µg/mL (≈ 47 µM)
- Activity [9]: inactive

Structure (SMILES): CCn1cc(C(=O)O)c(=O)c2cc(F)c(N3CCNCC3)cc21 [NORFLOXACIN]
- MIC [1]: 32 µg/mL (≈ 100 µM)
- MIC [2]: 32 µg/mL (≈ 100 µM)
- MIC [3]: 32 µg/mL (≈ 100 µM)
- MIC [8]: 64 µg/mL (≈ 200 µM)

Structure (SMILES): COCC1=CC[C@]2([C@H]3[C@H](C)COC(=O)[C@H]3O[C@@]2(C)OC)[C@H](O)C1=O
- MIC [1]: 128 µg/mL (≈ 376 µM)
- MIC [2]: 128 µg/mL (≈ 376 µM)
- zone of inhibition at 40 µg/disc [10]: 5.5 mm
- MIC [3]: 256 µg/mL (≈ 752 µM)
- Activity [4]: inactive
- Activity [5]: inactive
- Activity [6]: inactive
- Activity [7]: inactive
- MIC [8]: 256 µg/mL (≈ 752 µM)
- Activity [9]: inactive

Structure (SMILES): COCC1=CC[C@]2([C@H]3[C@H](C)COC(=O)[C@H]3O[C@@]2(C)O)[C@H](O)C1=O
- MIC [1]: 64 µg/mL (≈ 196 µM)
- MIC [2]: 128 µg/mL (≈ 392 µM)
- MIC [3]: 128 µg/mL (≈ 392 µM)
- Activity [4]: inactive
- Activity [5]: inactive
- Activity [6]: inactive
- Activity [7]: inactive
- MIC [8]: 64 µg/mL (≈ 196 µM)
- Activity [9]: inactive

Structure (SMILES): CC(=O)O[C@@H]1C(=O)OC[C@@H](C)[C@@H]1c1ccc(C)c(O)c1O
- MIC [2]: 64 µg/mL (≈ 217 µM)
- zone of inhibition at 40 µg/disc [10]: 9.5 mm
- MIC [3]: 64 µg/mL (≈ 217 µM)
- Activity [4]: inactive
- Activity [5]: inactive
- Activity [6]: inactive
- Activity [7]: inactive
- MIC [8]: 128 µg/mL (≈ 435 µM)
- Activity [9]: inactive

Structure (SMILES): CC1C(=O)[C@@H](O)[C@@]23C[C@H]1O[C@]2(O)O[C@@H]1C(=O)OC[C@@H](C)[C@@H]13 (some centres undefined)
- MIC [1]: 64 µg/mL (≈ 215 µM)
- MIC [2]: 64 µg/mL (≈ 215 µM)
- MIC [3]: 64 µg/mL (≈ 215 µM)
- Activity [4]: inactive
- Activity [5]: inactive
- Activity [6]: inactive
- Activity [7]: inactive
- MIC [8]: 128 µg/mL (≈ 429 µM)
- Activity [9]: inactive

Structure (SMILES): CC1=CC[C@]2([C@H]3[C@H](C)COC(=O)[C@H]3O[C@@]2(C)O)[C@@H](O)[C@H]1O
- MIC [1]: 32 µg/mL (≈ 107 µM)
- MIC [3]: 64 µg/mL (≈ 215 µM)
- Activity [4]: inactive
- Activity [5]: inactive
- Activity [6]: inactive
- Activity [7]: inactive
- MIC [8]: 64 µg/mL (≈ 215 µM)
- Activity [9]: inactive

Structure (SMILES): CC(=O)O[C@@H]1[C@@H](OC(C)=O)C(C)=CC[C@]12[C@H]1[C@H](C)COC(=O)[C@H]1O[C@@]2(C)O
- MIC [2]: 64 µg/mL (≈ 167 µM)
- zone of inhibition at 40 µg/disc [10]: 5.5 mm
- Activity [4]: inactive
- Activity [5]: inactive
- Activity [6]: inactive
- Activity [7]: inactive
- MIC [8]: 64 µg/mL (≈ 167 µM)
- Activity [9]: inactive

Structure (SMILES): CC1=CC[C@]2([C@H]3[C@H](C)COC(=O)[C@H]3O[C@@]2(C)O)[C@H](O)C1=O
- MIC [1]: 32 µg/mL (≈ 108 µM)
- zone of inhibition at 40 µg/disc [10]: 7.1 mm
- MIC [3]: 64 µg/mL (≈ 216 µM)
- Activity [4]: inactive
- Activity [5]: inactive
- Activity [6]: inactive
- Activity [7]: inactive
- MIC [8]: 64 µg/mL (≈ 216 µM)
- Activity [9]: inactive

Structure (SMILES): Cc1ccc([C@H]2[C@H](C)COC(=O)[C@H]2O)c(O)c1O
- MIC [1]: 64 µg/mL (≈ 254 µM)
- MIC [2]: 128 µg/mL (≈ 507 µM)
- zone of inhibition at 40 µg/disc [10]: 5.6 mm
- MIC [3]: 128 µg/mL (≈ 507 µM)
- Activity [4]: inactive
- Activity [5]: inactive
- Activity [6]: inactive
- Activity [7]: inactive
- MIC [8]: 128 µg/mL (≈ 507 µM)
- Activity [9]: inactive

Structure (SMILES): C[C@@H]1COC(=O)[C@H]2O[C@@](C)(O)[C@@]3(CC=C(CO)C(=O)[C@H]3O)[C@@H]12
- MIC [1]: 64 µg/mL (≈ 205 µM)
- MIC [2]: 64 µg/mL (≈ 205 µM)
- MIC [3]: 128 µg/mL (≈ 410 µM)
- Activity [4]: inactive
- Activity [5]: inactive
- Activity [6]: inactive
- Activity [7]: inactive
- MIC [8]: 128 µg/mL (≈ 410 µM)
- Activity [9]: inactive
